Screens deposited in PubChem by several laboratories.
An excerpt weighted towards active compounds, which were near 2.3% of everything screened.
CRFBP-R2 block – antagonists of CRF-binding protein/CRF-R2 receptor complex. 0.59% of 350,000 active. inhibition, % at 11.8 µM. HEK293 CRF-R2/CRF-BP, CRF-induced calcium fluorescence. AID 588475;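 active = inhibition of the ligand-induced calcium signal above about 50% at the single tested concentration, limit read from the data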
Rpn11 block – Rpn11 (human) deubiquitinase inhibition | 0.59% of 360,000 active | O00487 | AID 588493 | calls only at 20 µM | human 26S proteasome, Ub4-pepOG fluorescence polarization; 20S core pre-blocked with epoxomicin;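 active = inhibition at 20 µM, scaled to each plate's controls, above about 33%, limit read from the data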
TPT1 inhibitor – blocks Candida albicans tRNA 2'-phosphotransferase. inhibition, % at 5 µM. recombinant caTPT1, FP RNA substrate dephosphorylation. 0.81% of 300,000 active;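 active = inhibition above the mean of all tested compounds plus 3 SD, set per screening campaign, cut at about 24% in these data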
CRFBP-R2 agonist – CRF-BP/CRF-R2 complex agonism; 0.46% of 350,000 active; activation, % at 13.2 µM; HEK293 CRF-R2/CRF-BP, calcium dye fluorescence (FLIPR); percent of saturating CRF peptide response;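 active = activation of at least 50%, plus an integration ratio under a set limit after plate pattern correction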
CSN deneddyl inh – inhibitors of human CSN-mediated cullin deneddylation. inhibition, % at 12.5 µM. Purified CSN, SCF-Nedd8-OG deneddylation, fluorescence polarization. 0.38% of 360,000 active. Q92905. AID 651999;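 active = pattern-corrected inhibition above about 35%, with an unprinted fluorescence ratio check between 0.5 and 1.5, limit read from the data, passing the limit was not always enough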
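Assay system: purified human Csn5 enzyme expressed in HEK293T cells; measure: % inhibition; also added: SCFSkp2-Nedd8OG substrate at 10 nM final; technique: fluorescence polarization; times: reaction 90 min, room temperature; medium: Tris buffer pH 7.5, NaCl, DTT, Tween-20, trehalose, ovalbumin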
HNF4A DNA FP – change in binding of human HNF4 alpha to DNA; HNF4a-FITC DNA binding, fluorescence polarization, 1 h; activity change, % at 10 µM; 0.3% of 360,000 active; AID 1224865; in the data active = activity change above about 30%, passing the limit was not always enough
caTPT1 confirm – TPT1 (C. albicans) inhibition, confirmation; shares compounds with TPT1 inhibitor; recombinant caTPT1, fluorescence polarization, RNase T1 coupled; inhibition, % at 5 µM; 74% of 2,400 active; AID 2149;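 active = inhibition above the primary screen limit, the mean inhibition of all tested compounds plus 3 SD, cut at about 25% in these data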
RNase T1 inh – RNase T1 inhibition in TPT1 counter-screen; shares compounds with TPT1 inhibitor; RNase T1 cleavage, fluorescence polarization, 1536-well; inhibition, % at 5 µM; 83% of 2,400 active;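 active = inhibition above the solvent-only control well mean plus 3 SD, limit set per screening run, cut at about 23% in these data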;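 note: inhibitors block cleavage so intact labeled substrate keeps polarization high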
Rpn11 confirm – confirmation of human proteasome Rpn11 inhibitors; shares compounds with Rpn11 block; purified human 26S proteasome, Ub4-pepOG fluorescence polarization; proteasome pretreated with epoxomicin; inhibition, % at 20 µM; 29% of 1,900 active; AID 602318
MMP-2 inh – MMP-2 (human) inhibition counter-screen; 4% of 1,900 active; AID 602330; recombinant MMP-2, FRET peptide cleavage fluorescence; inhibition, % at 20 µM; shares compounds with Rpn11 block;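 note: human MMP-2 activated beforehand with APMA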
Thrombin inh – counter-screen for RPN11 inhibitors: inhibition of bovine thrombin | AID 602333 | shares compounds with Rpn11 block | 13% of 1,900 active | bovine thrombin cleavage of Ub4-pepOG, fluorescence polarization | inhibition, % at 20 µM;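 active = mean inhibition at least 40% at 20 µM, or signal 3 deviations below plate average, so some actives read negative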
Target sequence (P00735 whole entry, looked up): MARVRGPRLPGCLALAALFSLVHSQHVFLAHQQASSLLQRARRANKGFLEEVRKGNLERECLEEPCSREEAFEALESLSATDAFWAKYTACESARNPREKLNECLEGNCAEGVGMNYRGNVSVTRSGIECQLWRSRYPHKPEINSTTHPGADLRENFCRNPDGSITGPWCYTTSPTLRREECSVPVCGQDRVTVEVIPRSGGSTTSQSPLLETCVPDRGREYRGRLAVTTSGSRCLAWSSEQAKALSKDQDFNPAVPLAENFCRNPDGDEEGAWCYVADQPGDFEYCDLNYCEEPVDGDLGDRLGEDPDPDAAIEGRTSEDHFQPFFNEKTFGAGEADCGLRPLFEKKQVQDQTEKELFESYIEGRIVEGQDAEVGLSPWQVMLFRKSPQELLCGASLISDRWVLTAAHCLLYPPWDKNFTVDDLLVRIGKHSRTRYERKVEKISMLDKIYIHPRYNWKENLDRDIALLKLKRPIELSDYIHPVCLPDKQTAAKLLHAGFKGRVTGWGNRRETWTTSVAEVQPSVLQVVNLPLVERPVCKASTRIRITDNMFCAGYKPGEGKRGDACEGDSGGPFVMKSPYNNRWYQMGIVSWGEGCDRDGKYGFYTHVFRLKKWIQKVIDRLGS
Large screens that a line does not name were inactive (follow-up assays come after a bar, where shown); ! = repeats disagree. Cut-off read from the data, not from the text of the source, unless noted: active = inhibition above about 40%; inactive = the rest.

COc1ccccc1NC(=O)CSc1nc(N)c(C#N)cc1C#N	Rpn11 block active, TPT1 inhibitor 32 | caTPT1 confirm 39 | RNase T1 inh 50 | Rpn11 confirm 71 | MMP-2 inh inactive | Thrombin inh 47
COC(=O)c1c(SCC(=O)NC2CCCCC2)[nH]c2ccccc2c1=O	Rpn11 block active, TPT1 inhibitor 25.2 | caTPT1 confirm inactive | RNase T1 inh 29.9 | Rpn11 confirm inactive | MMP-2 inh inactive | Thrombin inh inactive
Cc1ccc(-c2ccc(/C=C/C(=O)c3ccccc3)o2)cc1	Rpn11 block active, TPT1 inhibitor 48.1 | caTPT1 confirm 77.4 | RNase T1 inh 83.8 | Rpn11 confirm inactive | MMP-2 inh inactive | Thrombin inh inactive
Nc1c(C(=O)N/N=C/c2ccc(F)cc2)oc2nc(-c3ccccc3)cc(-c3ccco3)c12	Rpn11 block active, TPT1 inhibitor 34 | caTPT1 confirm 109 | RNase T1 inh 112 | Rpn11 confirm 94 | MMP-2 inh inactive | Thrombin inh inactive
CCN(C(=S)NC(=O)Cc1ccc(OC)cc1)c1ccccc1	none
CCN(CC)C(=O)[C@H]1CC(CC(=O)NCCCN(C)C)C(=O)N2CCc3c([nH]c4ccc(OC)cc34)[C@]12C (stereo partly specified)	none (no result: TPT1 inhibitor)
CSc1ccc(/C=C/C(=O)c2c(O)cc(C)oc2=O)cc1	Rpn11 block active, TPT1 inhibitor 73 | caTPT1 confirm 26 | RNase T1 inh 46 | Rpn11 confirm 70 | MMP-2 inh inactive | Thrombin inh 131
CCN1C(=O)/C(=C/C=C2/Sc3ccccc3N2CCO)SC1=S	Rpn11 block active, TPT1 inhibitor 39.7, HNF4A DNA FP 36.2 | caTPT1 confirm 32.9 | RNase T1 inh 45.5 | Rpn11 confirm inactive | MMP-2 inh inactive | Thrombin inh inactive
COc1ccc(C(=O)N/N=C/c2c[nH]c3ccccc23)cc1	none
O=C(Nc1ccc(O)c(-c2nc3ccccc3s2)c1)C1=COCCO1	none
O=C(O)CCCN1C(=O)/C(=C\c2ccc(-c3nc4ccccc4s3)o2)SC1=S	Rpn11 block active, TPT1 inhibitor 30.3, CRFBP-R2 agonist 109.0 | caTPT1 confirm 48.1 | RNase T1 inh 75.0 | Rpn11 confirm 69.6 | MMP-2 inh inactive | Thrombin inh inactive
COc1cc(OC)c(OC)cc1/C=C/c1cc(C(F)(F)F)[nH]c(=O)n1	Rpn11 block active, TPT1 inhibitor 73.4 | caTPT1 confirm 71.8 | RNase T1 inh 81.3 | Rpn11 confirm inactive | MMP-2 inh inactive | Thrombin inh inactive
CCc1cccc(CC)c1N1C(=O)COCC1=O	none (no result: TPT1 inhibitor)
S=C(NCCCc1ccccc1)NCc1ccccc1	none (no result: TPT1 inhibitor)
COc1ccc2nc3cc([N+](=O)[O-])ccc3c(NNc3ccc([N+](=O)[O-])cc3)c2c1	none (no result: TPT1 inhibitor)
COc1ccc(-[n+]2c(C)cc(/C=C3\Sc4ccccc4N3C)cc2C)cc1	Rpn11 block active, TPT1 inhibitor 90.5, HNF4A DNA FP 49.6 (no result: CRFBP-R2 block, CRFBP-R2 agonist) | caTPT1 confirm 123.1 | RNase T1 inh 128.0 | Rpn11 confirm 49.5 | MMP-2 inh inactive | Thrombin inh inactive
CCCOc1ccc(-c2nnc(-c3cccs3)o2)cc1	none
O=c1nc(/C=C/c2cccn2-c2ccc([N+](=O)[O-])cc2)cc(C(F)(F)F)[nH]1	Rpn11 block active, TPT1 inhibitor 84 | caTPT1 confirm 47 | RNase T1 inh 66 | Rpn11 confirm inactive | MMP-2 inh inactive | Thrombin inh inactive
CCOC(=O)c1sc2nc3c(SCCC#N)cc(C(=O)c4cc(F)ccc4O)cn3c(=O)c2c1C	Rpn11 block active, TPT1 inhibitor 48 | caTPT1 confirm 27 | RNase T1 inh 31 | Rpn11 confirm inactive | MMP-2 inh inactive | Thrombin inh inactive
Nc1ccc(Cc2ccc([N+](=O)[O-])cc2)cc1	none (no result: TPT1 inhibitor)
CN(C)/N=C/C=C1\CCC/C(=C/c2cccs2)C1=O	Rpn11 block active, TPT1 inhibitor 49.2 | caTPT1 confirm 55.8 | RNase T1 inh 66.5 | Rpn11 confirm inactive | MMP-2 inh inactive | Thrombin inh inactive
COc1cc(C(=O)OCC(=O)N(C)c2ccccc2)cc(OC)c1OC	none
CCC1(CC)NC(=O)N(CC(=O)N2CCN(c3ccccc3F)CC2)C1=O	none (no result: TPT1 inhibitor)
COc1cccc(-n2c(SCC(N)=O)nc3ccccc3c2=O)c1	Rpn11 block active, TPT1 inhibitor 40.4 | caTPT1 confirm 60.2 | RNase T1 inh 74.6 | Rpn11 confirm 56.2 | MMP-2 inh inactive | Thrombin inh inactive
O=C(NCc1ccccn1)C1CCN(S(=O)(=O)c2cc(Cl)ccc2Cl)CC1	none
CCn1c(SCC(=O)c2c[nH]c3ccccc23)nnc1-c1cccs1	Rpn11 block active, TPT1 inhibitor 25.2 | caTPT1 confirm 24.9 | RNase T1 inh 35.1 | Rpn11 confirm 78.5 | MMP-2 inh inactive | Thrombin inh 44.1
Cc1ccc(Oc2cc([N+](=O)[O-])cc3c2C(=O)Nc2ccccc2O3)cc1	Rpn11 block active, TPT1 inhibitor 24.5 | caTPT1 confirm 35.9 | RNase T1 inh 45.9 | Rpn11 confirm 51.2 | MMP-2 inh inactive | Thrombin inh 63.0
Cc1ccnc(SCC(=O)c2ccc(Br)cc2)c1C#N	none
COc1ccc2c(C)cc(SCC#N)nc2c1	Rpn11 block active, TPT1 inhibitor 41 | caTPT1 confirm 40 | RNase T1 inh 49 | Rpn11 confirm inactive | MMP-2 inh inactive | Thrombin inh inactive
CN1CCN(/N=C/c2ccc(-c3ccc([N+](=O)[O-])cc3Cl)o2)CC1	Rpn11 block active, TPT1 inhibitor 29.6 | caTPT1 confirm 35.4 | RNase T1 inh 48.7 | Rpn11 confirm inactive | MMP-2 inh inactive | Thrombin inh inactive
Cc1ccc(-c2nnn(CC(=O)N(CC3CCCO3)C(C(=O)NCC3CCCO3)c3ccc(F)cc3)n2)o1 (stereo unspecified)	none
Cc1cc(C=C2C(=O)c3ccccc3C2=O)c(C)n1-c1ccc(C(=O)O)cc1	Rpn11 block active, TPT1 inhibitor 27 | caTPT1 confirm 35 | RNase T1 inh 47 | Rpn11 confirm inactive | MMP-2 inh inactive | Thrombin inh inactive
